PMC4675651 (Drug Design, Development and Therapy, 2015)
“Also recorded” adds a separate entry of the source. Read-outs that look alike come from different tables or passages of the source.

Assays:
T2DM mice = format: in vivo; details: for Serum TC / Serum TG / Body weight / Effect on serum TC and TG: T2DM mice; for Serum TC / Serum TG: 200 mg/kg oral once per day, mean ± SD (n=8–10); for Body weight: 200 mg/kg oral once a day for 8 weeks; for Effect on serum TC and TG: 200 mg/kg oral, 8 weeks
Outline: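 Male Kunming mice (8 weeks, 18–22 g) fed high-fat diet (20% sucrose, 10% lard, 2.5% cholesterol, 1% sodium cholate, 66.5% chow) for 4 weeks. After an 8 h fast, STZ 35 mg/kg i.p. in citrate-buffered saline pH 4.4, daily for 1 week. Test compound by oral gavage daily for 8 weeks, DMSO stock diluted in 0.9% saline; saline vehicle. Weekly 8-h-fasted tail-vein glucose (glucometer) and body weight; serum TG/TC by kits.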

PPAR-γ = details: in vitro; ref Atanasov et al [18]; cited from earlier work
PTP1B−/− mice = experiment: Honokiol treatment of PTP1B gene knockout mice; format: in vivo; details: pre-experiments, Figure S2
SHP1 = molecular target: T1, SHP1 (Homo sapiens, UniProt P29350); experiment: PTP selectivity panel; format: biochemical
T1 sequence (P29350 244-515 limits assumed): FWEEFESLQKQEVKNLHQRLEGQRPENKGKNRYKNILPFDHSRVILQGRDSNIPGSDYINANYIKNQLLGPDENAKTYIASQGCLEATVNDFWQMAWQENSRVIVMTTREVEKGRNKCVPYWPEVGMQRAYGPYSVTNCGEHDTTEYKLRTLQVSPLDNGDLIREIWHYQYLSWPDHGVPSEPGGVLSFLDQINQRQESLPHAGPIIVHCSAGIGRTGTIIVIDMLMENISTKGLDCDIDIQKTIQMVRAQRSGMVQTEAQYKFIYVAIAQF
Outline: (§1)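 Recombinant catalytic domains in pH 7.0 buffer (50 mmol/L MOPS, 100 mmol/L NaCl, 1 mmol/L EDTA, 1 mmol/L DTT, 1 mg/mL BSA). Enzyme preincubated with test compound 5 min at 37 °C. Then pNPP (100 mmol/L stock) added, 10 min at 37 °C. Stopped with NaHCO3; p-nitrophenol read at 405 nm. IC50 by fitting concentration–inhibition curves; triplicate points.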

[1] = tested on: murine and human adipocytes; details: ref Alonso-Castroa et al [20]; cited from earlier work
TCPTP = molecular target: T2, TCPTP (Homo sapiens, UniProt P17706); experiment: PTP selectivity panel; format: biochemical
T2 sequence (P17706 5-275 limits assumed): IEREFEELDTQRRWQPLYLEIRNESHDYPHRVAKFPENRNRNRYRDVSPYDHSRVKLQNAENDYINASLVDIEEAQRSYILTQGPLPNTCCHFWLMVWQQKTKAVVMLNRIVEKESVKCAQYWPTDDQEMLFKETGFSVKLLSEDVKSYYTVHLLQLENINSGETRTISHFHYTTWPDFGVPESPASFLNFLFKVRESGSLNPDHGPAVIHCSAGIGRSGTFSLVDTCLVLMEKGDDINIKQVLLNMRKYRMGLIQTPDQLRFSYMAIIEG
Outline: as §1

L6 myotubes = details: ref Choi et al [19]; cited from earlier work
PTP1B = molecular target: T3, PTP1B (Homo sapiens, UniProt P18031); experiment: PTP1B inhibition measurement; format: biochemical
T3 sequence (P18031 3-277 limits assumed): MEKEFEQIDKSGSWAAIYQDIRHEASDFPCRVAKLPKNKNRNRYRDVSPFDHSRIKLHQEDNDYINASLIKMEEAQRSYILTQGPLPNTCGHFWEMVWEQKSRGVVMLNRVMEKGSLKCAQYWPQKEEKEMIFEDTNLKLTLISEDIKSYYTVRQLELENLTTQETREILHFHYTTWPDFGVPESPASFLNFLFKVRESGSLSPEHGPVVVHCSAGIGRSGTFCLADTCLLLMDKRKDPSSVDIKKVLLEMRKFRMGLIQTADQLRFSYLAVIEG
Outline: as §1

[2] = tested on: insulin signaling (IRβ, AKT, ERK1/2, GLUT4, phosphotyrosine) in C2C12 myotubes; experiment: Western blot of insulin signaling in insulin-stimulated C2C12 myotubes; format: cell-based
Outline: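 C2C12 myoblasts at 75% confluence were differentiated in DMEM with 2% horse serum for 4–6 days. Myotubes were pretreated 1 h with test compound (in DMSO), then given 10 nM insulin for 10 min. Whole-cell lysates and plasma-membrane fractions were blotted (10% SDS-PAGE) for phospho/total IRβ, AKT, ERK1/2, GLUT4, phosphotyrosine and actin; ECL detection. Phospho normalised to total, expressed as fold of insulin alone; n=3.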

[3] = tested on: insulin signaling (IRβ, AKT, ERK1/2, phosphotyrosine) in adipose tissue, skeletal muscle, and liver; experiment: Western blot of insulin signaling in tissues of T2DM mice; format: in vivo; details: 200 mg/kg, 8 weeks
Outline: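 After 8 weeks of dosing, subcutaneous adipose, skeletal muscle and liver were snap-frozen and homogenised in SDS sample buffer lacking bromophenol blue, then spun 12,000 × g, 20 min, 4 °C. 20 µg protein run on 8–10% SDS-PAGE. Membranes blocked 2 h in 3% BSA/TBST; primaries overnight at 4 °C, HRP secondaries 2 h. ECL and densitometry; phospho normalised to total, normal mice = 100%; n=3.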

SHP2 = molecular target: T4, SHP2 (Homo sapiens, UniProt Q06124); experiment: PTP selectivity panel; format: biochemical
T4 sequence (Q06124 247-517 limits assumed): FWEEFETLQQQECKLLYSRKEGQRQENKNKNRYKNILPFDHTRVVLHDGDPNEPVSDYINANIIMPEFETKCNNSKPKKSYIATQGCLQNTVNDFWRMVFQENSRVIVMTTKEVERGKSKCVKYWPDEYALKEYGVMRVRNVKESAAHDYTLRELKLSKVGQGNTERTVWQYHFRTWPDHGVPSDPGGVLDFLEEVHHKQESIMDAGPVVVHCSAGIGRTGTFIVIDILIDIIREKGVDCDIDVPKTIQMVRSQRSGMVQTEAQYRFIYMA
Outline: as §1

HePTP = molecular target: T5, HePTP (Homo sapiens, UniProt P35236); experiment: PTP selectivity panel; format: biochemical
T5 sequence (P35236 97-350 limits assumed): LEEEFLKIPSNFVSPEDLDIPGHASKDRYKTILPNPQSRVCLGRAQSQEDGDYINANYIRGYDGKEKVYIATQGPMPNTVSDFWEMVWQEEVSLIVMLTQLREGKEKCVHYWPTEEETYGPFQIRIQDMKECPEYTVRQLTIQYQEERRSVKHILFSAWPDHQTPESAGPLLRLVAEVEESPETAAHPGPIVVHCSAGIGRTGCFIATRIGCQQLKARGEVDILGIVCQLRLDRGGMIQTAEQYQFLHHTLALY
Outline: as §1

C2C12 cells = experiment: MTT cytotoxicity assay; format: cell-based; details: 24 hours
Outline: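 C2C12 cells were grown in DMEM with 10% FBS at 37 °C, 5% CO2, seeded in 96-well plates and exposed to test compound for 24 h. MTT (5 mg/mL stock) was added for 4 h at 37 °C. Formazan was dissolved in DMSO and read at 490 nm. Viability is relative to untreated control (100%). Six wells per treatment; three independent experiments.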

[4] = honokiol 0 to 30 µM 1 hour, then 10 nM insulin 10 minutes

CN(C)C(=N)N=C(N)N [Metformin, reference compound]
Serum TC (T2DM mice; 0 week): 3.70 ± 0.31 mmol/L | Serum TG (T2DM mice; 0 week): 0.54 ± 0.02 mmol/L | Serum TC (T2DM mice; 8 week): 3.57 ± 0.11 mmol/L | Serum TG (T2DM mice; 8 week): 0.49 ± 0.04 mmol/L | Body weight (T2DM mice): stable body weight | Effect on serum TC and TG (T2DM mice): no significant difference

C=CCc1ccc(O)c(-c2ccc(O)c(CC=C)c2)c1 [Honokiol]
PPAR-γ activation (PPAR-γ): novel nonadipogenic partial PPAR-γ activator | Blood glucose in PTP1B−/− mice (PTP1B−/− mice): cannot affect; also recorded: No hypoglycemic potency | Body weight in PTP1B−/− mice (PTP1B−/− mice): No potency of honokiol on the amelioration of body weight | IC50 (SHP1): 763.2 ± 5.49 µM | Selectivity on PTP1B over SHP1 (SHP1; from IC50 values): ~ 12 fold | Serum TC (T2DM mice; 0 week): 3.62 ± 0.15 mmol/L | Serum TG (T2DM mice; 0 week): 0.51 ± 0.03 mmol/L | Serum TC (T2DM mice; 8 week): 3.67 ± 0.16 mmol/L | Serum TG (T2DM mice; 8 week): 0.48 ± 0.03 mmol/L | Body weight (T2DM mice): decreased at early treatment and then gradually increased | Effect on serum TC and TG (T2DM mice): does not affect TC and TG | Macroscopic organ toxicity (T2DM mice; brain, heart, kidneys, liver, spleen, stomach, large and small intestine, and lungs): no macroscopic toxicity | Dose with the most significant hypoglycemic effects (pre-experiments) (T2DM mice; series 10, 50, 100, 150, 200, 250, and 300 mg/kg, data not shown): 200 mg/kg | Glucose uptake [1]: stimulates glucose uptake | IC50 (TCPTP): 604.4 ± 4.89 µM | Selectivity on PTP1B over TCPTP (TCPTP; from IC50 values): approximately ninefold | Glucose uptake (L6 myotubes): stimulates glucose uptake | Ki (PTP1B): 6.67 µM | Inhibition type on PTP1B (PTP1B; Lineweaver–Burk plot, 1/v versus 1/[pNPP]): reversible competitive inhibitory activity; also recorded: competing with the substrate for the enzyme active site | Tyrosine phosphorylations of cellular proteins [2]: enhanced | Insulin-induced GLUT4 level in the plasma membrane fraction ([2]; GLUT4 in whole cell lysates not altered): dose-dependently increased | Insulin-stimulated tyrosine phosphorylation of ERK [2, 4]: enhances | Insulin-stimulated tyrosine phosphorylation of IRβ [2, 4]: largely enhanced | Serine phosphorylation of AKT [2, 4]: enhances | Serine phosphorylation of AKT in adipose tissue, skeletal muscle, and liver [3]: enhanced | Tyrosine phosphorylation of ERK in adipose tissue, skeletal muscle, and liver [3]: enhanced | IC50 (SHP2): 785.5 ± 6.83 µM | Selectivity on PTP1B over SHP2 (SHP2; from IC50 values): ~ 12 fold | IC50 (HePTP): 890 ± 9.46 µM | Selectivity on PTP1B over HePTP (HePTP; from IC50 values): ~ 14 fold | Maximum concentration without cytotoxicity (C2C12 cells): 40 µM
